Compounds with a hit are over-represented: about 1.9% of the library has one in this group of screens.
TbHK1 inh: T. brucei hexokinase 1 inhibition; recombinant TbHK1, G6PDH-coupled NADH A340; inhibition, % at 10 µM; actives 0.11% (n = 220,000);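 active means inhibition of 50% or more in the single-dose primary screen; inactive means inhibition below 50%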
Hck-Nef inh: inhibitors of human Hck kinase activated by Nef; inhibition, % at 20 µM; P08631; Recombinant Hck-YEEI plus Nef, Z-Lyte FRET kinase assay; actives 0.68% (n = 220,000); AID 463187;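 active means Hck-Nef kinase inhibition above about 50%, limit read from the data; inactive means inhibition below that limit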;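 further: 0% = DMSO with Hck plus Nef and 100% = Hck alone without Nef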
RanGTP-Impb inh: inhibitors of RanGTP-importin-beta interaction, primary screen, biochemical, FRET, CFP-Ran, YFP-importin-beta, homogeneous. cell-free CFP-Ran/YFP-importin-beta FRET ratio. actives 1.1% (n = 300,000). inhibition, % (test concentration not listed);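 active means more than half of the replicate wells show a fall in the fluorescence ratio signal beyond about 16%, limit read from the data, passing the limit was not always enough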;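 further: 0% = DMSO wells and 100% = Ran loaded with GDP instead of GTP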
Runt-CBFb FRET: inhibitors of human RUNX1 Runt domain binding to CBFb. Q01196+Q13951. Cerulean-Runt/Venus-CBFb FRET ratio 530/480, 1 h. inhibition, % at 20 µM. actives 0.46% (n = 220,000);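 active means inhibition over about 50% at 20 µM in the single-dose screen, limit read from the data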;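 further: 0% = DMSO wells and 100% = excess unlabeled CBFb competitor control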
Target sequence (Q01196 whole entry, looked up, the tested form may be a part): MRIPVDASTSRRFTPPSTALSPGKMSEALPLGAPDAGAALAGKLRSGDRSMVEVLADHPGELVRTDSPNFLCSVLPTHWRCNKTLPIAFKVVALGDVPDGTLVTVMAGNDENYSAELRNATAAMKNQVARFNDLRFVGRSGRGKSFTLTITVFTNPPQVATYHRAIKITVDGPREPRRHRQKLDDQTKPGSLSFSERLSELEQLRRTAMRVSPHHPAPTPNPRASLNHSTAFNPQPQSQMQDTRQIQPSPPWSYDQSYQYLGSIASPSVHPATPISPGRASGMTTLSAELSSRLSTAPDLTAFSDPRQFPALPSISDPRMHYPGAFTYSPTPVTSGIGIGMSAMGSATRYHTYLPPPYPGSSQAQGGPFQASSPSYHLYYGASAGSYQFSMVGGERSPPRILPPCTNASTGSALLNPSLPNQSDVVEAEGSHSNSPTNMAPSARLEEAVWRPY
Target sequence (Q13951 whole entry, looked up, the tested form may be a part): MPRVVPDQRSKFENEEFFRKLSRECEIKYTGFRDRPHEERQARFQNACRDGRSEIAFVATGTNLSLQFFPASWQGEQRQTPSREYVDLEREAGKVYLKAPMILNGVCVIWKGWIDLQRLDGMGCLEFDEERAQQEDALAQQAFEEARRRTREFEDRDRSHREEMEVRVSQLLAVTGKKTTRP
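Schedule: protein complex preformed 1 h, compound exposure 1 h, room temperature, dark; test system: Cerulean-labeled Runt domain protein; amount: 100 nM per protein; buffer or medium: Tris 50 mM pH 7.5, KCl, K2SO4, 0.01% BSA; read-out: loss of energy transfer signal; detection: FRET fluorescence; controls: 5 µM unlabeled CBFb as full-inhibition high control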
Runt-SMMHC FRET: blocks binding of human RUNX1 Runt domain to CBFb-SMMHC; Q01196+Q13951; Cerulean-Runt/Venus-CBFb-SMMHC FRET ratio 530/480, 1 h; inhibition, % at 20 µM; actives 0.74% (n = 220,000);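 active means mean inhibition across duplicate retests at 20 µM reaching about 50%, limit read from the data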;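 further: 0% = DMSO wells and 100% = wells with excess untagged CBFb-SMMHC; inhibitors lower the FRET ratio by blocking Runt binding to CBFb-SMMHC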
* marks the source's active call; other numbers are inactive results; ? = inconclusive; . = no result shown.

SMILES	TbHK1 inh	Hck-Nef inh	RanGTP-Impb inh	Runt-CBFb FRET	Runt-SMMHC FRET
Nc1cccc2c1C(=O)N(C(=O)/C=C/c1ccc(F)cc1)C2=O	-6	11	5	-58	86*
CCOC(=O)CCNC(=O)c1ccc2nc(C3CCCCC3)oc2c1	.	.	0	.	.
CCCn1nc(NC(=O)c2ccco2)c2cc3ccc(C)cc3nc21	.	.	57*	24	48
COc1ccc(CCNC(=O)c2cc3c(=O)n4ccccc4nc3n(CCN3CCOCC3)c2=N)cc1	.	.	25*	.	.
CCOC(=O)C1CCN(C(=O)CN2C(=O)CSc3ccc(S(=O)(=O)N4CCOCC4)cc32)CC1	.	.	1	.	.
Nc1cc(=O)[nH]c(SCC(=O)Nc2ccc(Oc3ccccc3)cc2)n1	.	.	32*	.	.
NC(=O)/C=C\C(=O)Nc1cccc(C(F)(F)F)c1	-5	0	-2	11	7
CN1CCN(Cn2cc(/C=C/C(=O)c3ccccc3)c3ccccc32)CC1	-6	8	67*	6	-3
COC(=O)C1=CN(CCCN2CCCC2=O)C=C(C(=O)OC)C1c1ccccc1C(F)(F)F	-2	85*	116*	10	-16
CC(OC(=O)c1cc2c(ccc3ccccc32)oc1=O)c1nc2ccccc2s1 (stereo not drawn)	-1	5	49*	39	93*
Nc1cccc2c(=O)c3ccccc3[nH]c12	.	.	64*	.	.
O=C(Oc1ccc2ccc(=O)oc2c1)c1ccccc1	.	.	10	.	.
N#CC1=C(N)Oc2cc(N)ccc2C1c1cccnc1 (stereo not drawn)	-7	0	24*	-4	-4
N=c1oc2cc(O)ccc2cc1C(=O)Nc1ccc(Br)cc1	.	.	167*	.	.
CCN(Cc1ccccc1)CC(O)COC(c1ccc(OC)cc1)c1ccc(OC)cc1 (stereo not drawn)	.	.	3	.	.
COC(=O)c1c(N(S(C)(=O)=O)S(C)(=O)=O)sc2c1CCN(c1ncc(C(F)(F)F)cc1Cl)C2	-13	1	2	65*	79*
COC(=O)C1=CN(C2CCCCC2)C=C(C(=O)OC)C1c1ccc2c(c1)OCO2	-1	21	3	28	75*
CC(C)N(Cc1ccccc1)C(=O)COC(=O)/C=C/c1cnc2ccccc2n1	-12	23	-6	-4	-4
O=c1oc2c(CN3CCOCC3)c(O)ccc2c2ccccc12	-14	-2	-5	.	-14
Cc1ccccc1CN1CCN(S(=O)(=O)c2ccc(F)cc2)CC1	8	7	0	-1	-1
CC(=Nc1ccccc1)c1sc2ccccc2c1O	-8	-2	48*	14	-7
COCc1cc(C)nc(OCC(=O)N/N=C/c2ccco2)c1C#N	-28	3	-1	1	-2
O=C(CN1C(=O)S/C(=C\c2cc(Cl)c(O)c(Cl)c2)C1=O)Nc1ccccc1	.	.	51*	.	.
CN(C)CCCC(C)(O)C(C)(C)c1ccccc1 (stereo not drawn)	-3	3	-3	73*	-3
CCC(=O)NC1=C(Cl)C(=O)C(NC(=O)CC)=C(Cl)C1=O	-24	5	.	17	95*
SMILES	TbHK1 inh	Hck-Nef inh	RanGTP-Impb inh	Runt-CBFb FRET	Runt-SMMHC FRET
CCCOc1ccccc1C1C(C(=O)OC)=CN(C(C)C)C=C1C(=O)OC	-5	68*	115*	86*	58*
COc1cc(OC)c(C2CC(=O)N3CN(c4ccccc4C)CSC3=C2C#N)cc1OC (stereo not drawn)	-18	13	-64	41	67*
COC(=O)c1c(NC(=O)c2ccco2)sc2c1CCN(C(C)C)C2	.	.	54*	.	.
Cc1ccc(NC(=O)CN(C)S(=O)(=O)c2cccs2)cc1C	-3	1	1	0	0
CC(/C=N/NC(=O)Cc1cccs1)=C\c1ccco1	-61	0	-5	0	-6
COc1ccc(-c2noc(CCCc3ccccc3)n2)cc1OC	-7	0	26*	-4	-5
CCOC(=O)c1cc(C(=O)OCC)c2ccccn2c1=O	-17	95*	66*	97*	60*
CC(C)N1CCc2c(sc(NC(=O)c3ccco3)c2C(N)=O)C1	.	.	101*	.	.
COc1nc(N)c(S(=O)(=O)c2ccccc2)cc1C#N	-2	5	12	40	99*
COc1ccc(-c2nc(CS(=O)(=O)CC(=O)NCCCN3CCN(C)CC3)c(C)o2)cc1	.	.	-2	.	.
CN(C(=S)Nc1ccc(F)cc1)C1(c2ccccc2Cl)CCCCC1=O (stereo not drawn)	-1	2	-2	88*	0
C=CCOC(=O)C(C#N)c1nc2ccccc2nc1N1CCN(Cc2ccccc2)CC1 (stereo not drawn)	-4	-3	.	0	68*
Cc1ccc(C(=O)NCCn2c(N)c(C#N)c3nc4ccccc4nc32)cc1	-2	15	58*	98*	79*
O=C1C=C(Nc2cccc(O)c2)CC(c2ccco2)C1 (stereo not drawn)	-18	9	64*	1	-8
N#C/C(=C\c1ccc(O)c(O)c1)C(=O)Nc1cccc2ncccc12	.	.	93*	.	.
Cc1noc(C(=O)NCC2CCCO2)c1Cl (stereo not drawn)	.	.	23*	.	.
COc1ccc(NC(=O)CN(C)C(=O)Cc2ccc3c(c2)CCC3)cc1	.	.	-6	.	.
CCc1nn(-c2ccccc2)c2c1-c1cc(OC)c(OC)cc1C1(N2)C(=O)Nc2ccccc21 (stereo not drawn)	-10	-19	31*	0	0
O=C(O)C(=O)/C(=C\c1cccc2ccccc12)c1ccc2ccccc2n1	-8	1	63*	19	80*
Cc1ccnc(N/C=C(\C#N)c2nc(-c3cccc(Br)c3)cs2)c1	-1	4	56*	-53	-56
CCCOC(=O)Nc1ccc(S(=O)(=O)Nc2ncccn2)cc1	-9	28	-2	-1	2
Cc1nn(-c2ccccc2)c2sc(C(=O)NNC(=O)COc3ccccc3)cc12	-2	12	1	121*	128
COc1ccc(CCNC(=O)c2cc3c(=O)n4ccccc4nc3n(C3CCCCC3)c2=N)cc1	.	.	63*	.	.
Cn1c(SCc2ccc(Cl)cc2)nc(C(F)(F)F)cc1=O	-9	13	?	-4	-9
N#CC(C#N)=C1C=C2C=C(N3CCOCC3)CCC2CC1 (stereo not drawn)	0	16	-2	20	86*
